Like-named read-outs stand apart in the source and are kept apart here.
Key:
HUVEC microvessels = experiment: Solute permeability of HUVEC microvessels; type: in vitro ADME, human; settings: for Permeability differences between day two, four and six: p > 0.05; for Permeability in HUVEC microvessels relative to BC1 dhBMEC microvessels: HUVEC vs BC1 dhBMEC
[1] = Solute permeability of HUVEC microvessels; type: in vitro ADME, human; settings: human
BC1 dhBMEC microvessels [2] = experiment: Solute permeability of BC1 dhBMEC microvessels; type: in vitro ADME, human; settings: for Permeability on days four and six compared with day two: p > 0.05
[3] = system: iPS12, KW01 and AD6 dhBMEC microvessels; experiment: Solute permeability of dhBMEC microvessels from other iPSC lines; settings: day two, p > 0.05 for all comparisons
[4] = cited from earlier work
[5] = molecular target: P-glycoprotein (P-gp) in BC1 dhBMEC microvessels (Homo sapiens, UniProt P08183); experiment: Efflux inhibition in BC1 dhBMEC microvessels; type: cell-based
Chain of P-glycoprotein (P-gp) in BC1 dhBMEC microvessels (P08183 whole entry, the tested form may be a part): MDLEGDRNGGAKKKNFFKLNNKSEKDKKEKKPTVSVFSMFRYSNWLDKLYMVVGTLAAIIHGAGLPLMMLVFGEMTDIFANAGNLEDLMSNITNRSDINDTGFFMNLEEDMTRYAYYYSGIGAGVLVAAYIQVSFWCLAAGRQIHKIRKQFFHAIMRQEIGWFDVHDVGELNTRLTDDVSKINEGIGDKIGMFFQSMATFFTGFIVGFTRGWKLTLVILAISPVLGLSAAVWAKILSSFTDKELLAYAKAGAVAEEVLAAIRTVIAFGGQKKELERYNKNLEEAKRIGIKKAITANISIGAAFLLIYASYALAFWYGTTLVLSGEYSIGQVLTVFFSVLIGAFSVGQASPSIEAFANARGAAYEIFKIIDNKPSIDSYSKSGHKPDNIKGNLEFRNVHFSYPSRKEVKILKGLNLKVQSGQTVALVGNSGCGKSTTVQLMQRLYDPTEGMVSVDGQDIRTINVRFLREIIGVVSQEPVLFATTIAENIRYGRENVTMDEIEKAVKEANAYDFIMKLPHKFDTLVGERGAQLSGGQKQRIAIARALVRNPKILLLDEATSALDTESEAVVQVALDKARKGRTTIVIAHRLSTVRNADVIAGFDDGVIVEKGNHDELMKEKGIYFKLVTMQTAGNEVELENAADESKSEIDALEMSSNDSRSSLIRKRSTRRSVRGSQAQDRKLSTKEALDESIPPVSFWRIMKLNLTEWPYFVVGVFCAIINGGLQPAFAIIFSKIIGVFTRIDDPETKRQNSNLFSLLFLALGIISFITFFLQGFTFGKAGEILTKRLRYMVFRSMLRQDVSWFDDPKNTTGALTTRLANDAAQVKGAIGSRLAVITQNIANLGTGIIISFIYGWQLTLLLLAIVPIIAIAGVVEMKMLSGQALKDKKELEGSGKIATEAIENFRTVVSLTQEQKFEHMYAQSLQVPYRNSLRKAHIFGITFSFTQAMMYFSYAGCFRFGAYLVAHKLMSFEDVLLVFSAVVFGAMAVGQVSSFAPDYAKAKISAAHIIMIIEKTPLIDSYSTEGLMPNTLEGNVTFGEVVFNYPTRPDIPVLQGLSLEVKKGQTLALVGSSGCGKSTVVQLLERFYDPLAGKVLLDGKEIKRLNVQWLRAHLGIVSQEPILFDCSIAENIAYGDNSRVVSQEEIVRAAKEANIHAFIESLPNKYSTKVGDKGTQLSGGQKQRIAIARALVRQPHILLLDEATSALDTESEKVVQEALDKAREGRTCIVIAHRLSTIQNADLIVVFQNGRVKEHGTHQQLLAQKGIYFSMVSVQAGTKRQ

p-glycoprotein = settings: healthy humans, continuous infusion of tariquidar ref 80; cited from earlier work
[6] = system: iPS12, KW01 and AD6 dhBMEC microvessels
pial PCV microvessels = settings: rat, not told; cited from earlier work
BC1 dhBMEC microvessels [7] = experiment: Cytokine activation: permeability, adhesion molecules and leukocyte adhesion; type: cell-based, human
Procedure, shortened: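 dhBMEC microvessels in collagen I channels, perfused at ~1 dyn cm⁻² with serum-free endothelial media plus 1% platelet-poor serum, with or without 10 ng mL⁻¹ TNFα for 12 h. […] ICAM-1/VCAM-1 by immunostaining; breakdown by phase contrast. Mean ± SEM.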

[8] = 12-hour perfusion of 2 μM tariquidar

In the case of `COC(=O)c1ccccc1-c1c2ccc(=N)cc-2oc2cc(N)ccc12` [R123, Rhodamine 123], the “Permeability differences between day two, four and six” value (HUVEC microvessels; HUVEC microvessels) is reported as “no statistically significant differences”, the “Permeability in HUVEC microvessels relative to BC1 dhBMEC microvessels” value (HUVEC microvessels) is reported as “about 20 fold” and the Papp at 20 min, 5 μM [1] is reported as 3 ×10⁻⁶ cm/s. The “Permeability on days four and six compared with day two” value (BC1 dhBMEC microvessels [2]; BC1 dhBMEC microvessels) was “remained stable” and the “Permeability differences between BC1, iPS12, KW01 and AD6 microvessels” value [3] was “no statistically significant differences”.

In the case of `OC[C@@H](O)[C@@H](O)[C@H](O)[C@H](O)CO` [mannitol, d-mannitol], the Solubility limit [4] is given as “around 1.4 M”.

For `COc1cc2c(cc1OC)CN(CCc1ccc(NC(=O)c3cc(OC)c(OC)cc3NC(=O)c3cnc4ccccc4c3)cc1)CC2` [tariquidar], the “Disruptions in paracellular permeability” value [5, 8] was “not observed”, the “Increase in permeability of P-gp substrate Rhodamine 123” value [5, 8] was “two-fold” and the “Cytotoxicity (barrier function and microvessel structure)” value ([5]; 12 hours of tariquidar exposure) was “did not result in apparent cytotoxicity”. For the same compound, the “Effect on mitochondrial localization of R123” value ([5]; tariquidar treated BC1 dhBMEC microvessels) was “no noticeable effect” and the “Increase of verapamil distribution volume” value (p-glycoprotein) was 2.73 fold.

With Lucifer yellow [LY] the “Permeability differences between BC1, iPS12, KW01 and AD6 microvessels” value [6] was “no statistically significant differences”, the “Mean permeability over six days” value (HUVEC microvessels; HUVEC microvessels) was 3.90 ± 0.16 × 10^−6 cm s^−1 and the “PLY / PR123 (ratio of LY to R123 permeabilities)” value (HUVEC microvessels; HUVEC microvessels) was ~ 1.3. The “Permeability differences between day two, four and six” value (HUVEC microvessels; HUVEC microvessels) was “no statistically significant differences”, the “Permeability in HUVEC microvessels relative to BC1 dhBMEC microvessels” value (HUVEC microvessels) was “more than 10 fold” and the Permeability (BC1 dhBMEC microvessels [2]; BC1 dhBMEC microvessels, day two) was 2.50 ± 0.46 × 10^−7 cm s^−1. The “Permeability, average value across all time points” value (BC1 dhBMEC microvessels [2]; BC1 dhBMEC microvessels, over six days (days two, four, six)) was 2.84 ± 0.41 × 10^−7 cm s^−1, the “Permeability on days four and six compared with day two” value (BC1 dhBMEC microvessels [2]; BC1 dhBMEC microvessels) was “did not increase” and the “PLY / PR123 (ratio of LY to R123 permeabilities)” value (BC1 dhBMEC microvessels [2]; dhBMEC microvessels, untreated) was ~ 1.9. For the same compound, the “Permeability in 15 μm pial PCV microvessels” value (pial PCV microvessels) was 1 – 2 × 10^−7.

With TNFα the “Expression of adhesion molecules ICAM-1 and VCAM-1” value (BC1 dhBMEC microvessels [7]; 10 ng mL^−1 TNFα, 12 hours, immunocytochemistry) was “upregulation”, the “Permeability of LY, R123 or 10 kDa dextran after TNFα compared to control” value (BC1 dhBMEC microvessels [7]; 10 ng mL^−1 TNFα, 12 hours, p > 0.05 for all comparisons) was “did not alter” and the “Time to macroscopic breakdown of microvessels” value (BC1 dhBMEC microvessels [7]; microvessels exposed to TNFα with adherent PBMCs) was at most 24 h.

— article PMC6289621 (Biomaterials, 2018)
